# Peptide text beside a SMILES is read from it.
# Molecular target: Integrin alpha-IIb/beta-3 (Homo sapiens, UniProt P08514+P05106)
# Experiment: Concentration required to inhibit adenosine diphosphate (ADP) induced aggregation of human platelets by 50% in vitro.
# In short: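 PRP obtained by centrifugation and adjusted to […]. PRP stirred at 1000 rpm and prewarmed 2 min at 37 °C with compound. Submaximal ADP added; light-transmittance aggregometry.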
# Chain of Integrin alpha-IIb/beta-3 (P05106 27-788 limits assumed): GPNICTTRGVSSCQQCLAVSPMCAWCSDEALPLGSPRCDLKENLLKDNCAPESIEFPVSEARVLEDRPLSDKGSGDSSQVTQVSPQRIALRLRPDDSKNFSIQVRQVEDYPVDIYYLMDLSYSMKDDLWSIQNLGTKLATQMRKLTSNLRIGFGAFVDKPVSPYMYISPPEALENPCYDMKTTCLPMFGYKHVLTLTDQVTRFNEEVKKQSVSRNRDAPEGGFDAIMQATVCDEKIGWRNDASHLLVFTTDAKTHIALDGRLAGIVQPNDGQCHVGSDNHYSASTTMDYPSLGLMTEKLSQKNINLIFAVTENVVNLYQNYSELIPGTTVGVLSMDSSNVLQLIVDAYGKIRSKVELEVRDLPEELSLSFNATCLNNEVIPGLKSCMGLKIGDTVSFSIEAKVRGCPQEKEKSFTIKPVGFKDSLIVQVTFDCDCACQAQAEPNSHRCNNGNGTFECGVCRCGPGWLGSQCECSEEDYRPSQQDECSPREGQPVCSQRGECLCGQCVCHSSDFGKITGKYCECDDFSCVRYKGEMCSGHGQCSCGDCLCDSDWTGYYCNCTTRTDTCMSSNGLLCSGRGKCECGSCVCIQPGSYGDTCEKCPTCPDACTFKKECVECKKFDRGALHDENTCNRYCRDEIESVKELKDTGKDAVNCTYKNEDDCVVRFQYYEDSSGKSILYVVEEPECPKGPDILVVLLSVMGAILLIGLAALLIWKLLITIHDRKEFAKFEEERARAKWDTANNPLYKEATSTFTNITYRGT
# Chain of Integrin alpha-IIb/beta-3 (P08514 32-887 limits assumed): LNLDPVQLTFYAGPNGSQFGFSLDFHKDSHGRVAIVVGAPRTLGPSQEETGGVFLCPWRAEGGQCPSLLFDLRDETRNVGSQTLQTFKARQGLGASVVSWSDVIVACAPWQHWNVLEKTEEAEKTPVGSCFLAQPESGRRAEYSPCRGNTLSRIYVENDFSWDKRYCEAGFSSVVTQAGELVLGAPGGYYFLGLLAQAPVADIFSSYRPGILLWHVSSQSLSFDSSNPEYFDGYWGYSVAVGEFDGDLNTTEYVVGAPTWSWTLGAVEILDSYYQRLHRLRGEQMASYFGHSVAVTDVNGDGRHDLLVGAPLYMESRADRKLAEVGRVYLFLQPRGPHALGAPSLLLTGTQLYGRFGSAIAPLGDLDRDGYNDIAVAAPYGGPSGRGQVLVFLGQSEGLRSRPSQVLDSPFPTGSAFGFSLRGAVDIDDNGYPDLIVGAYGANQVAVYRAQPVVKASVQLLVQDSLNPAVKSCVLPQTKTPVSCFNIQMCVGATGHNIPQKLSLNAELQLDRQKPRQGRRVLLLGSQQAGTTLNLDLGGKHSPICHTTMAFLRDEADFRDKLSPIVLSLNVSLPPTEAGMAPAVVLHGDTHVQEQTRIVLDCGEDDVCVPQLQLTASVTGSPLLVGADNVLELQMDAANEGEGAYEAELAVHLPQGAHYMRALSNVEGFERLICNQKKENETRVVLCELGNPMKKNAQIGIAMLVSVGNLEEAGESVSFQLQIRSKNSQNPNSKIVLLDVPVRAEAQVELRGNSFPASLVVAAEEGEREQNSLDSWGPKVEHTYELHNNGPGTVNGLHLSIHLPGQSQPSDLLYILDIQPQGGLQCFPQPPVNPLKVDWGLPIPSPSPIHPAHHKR
# Chain of Integrin alpha-IIb/beta-3 (P08514 891-1039 limits assumed): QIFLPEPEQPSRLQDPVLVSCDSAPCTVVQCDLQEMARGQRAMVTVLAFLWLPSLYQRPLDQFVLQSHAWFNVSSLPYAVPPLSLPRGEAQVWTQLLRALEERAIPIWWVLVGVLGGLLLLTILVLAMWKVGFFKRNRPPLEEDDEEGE
row,SMILES,IC50 [nM]
1,N=C(N)c1ccc(C(=O)NCC(=O)N2CCN(CC(=O)O)C(=O)[C@@H]2CC(=O)O)cc1,110
2,COC(=O)CC[C@H]1C(=O)N(CC(=O)O)CCN1C(=O)CNC(=O)c1ccc(CCN)cc1 [3-((S)-1-{2-[4-(2-Amino-ethyl)-benzoylamino]-acetyl}-4-carboxymethyl-3-oxo-piperazin-2-yl)-propionic acid methyl ester],120
3,NCCc1ccc(C(=O)NCC(=O)N2CCN(CC(=O)O)C(=O)[C@@H]2CCC(=O)O)cc1 [3-((S)-1-{2-[4-(2-Amino-ethyl)-benzoylamino]-acetyl}-4-carboxymethyl-3-oxo-piperazin-2-yl)-propionic acid],110
4,COC(=O)CC[C@H]1C(=O)N(CC(=O)O)CCN1C(=O)CNC(=O)c1ccc(CCN(C)C)cc1 [3-((S)-4-Carboxymethyl-1-{2-[4-(2-dimethylamino-ethyl)-benzoylamino]-acetyl}-3-oxo-piperazin-2-yl)-propionic acid methyl ester],2300
5,CN(C)CCc1ccc(C(=O)NCC(=O)N2CCN(CC(=O)O)C(=O)[C@@H]2CCC(=O)O)cc1 [3-((S)-4-Carboxymethyl-1-{2-[4-(2-dimethylamino-ethyl)-benzoylamino]-acetyl}-3-oxo-piperazin-2-yl)-propionic acid],2500
6,COC(=O)CC[C@H]1C(=O)N(CC(=O)O)CCN1C(=O)CNC(=O)c1ccc(C(=N)N)cc1 [3-{(S)-1-[2-(4-Carbamimidoyl-benzoylamino)-acetyl]-4-carboxymethyl-3-oxo-piperazin-2-yl}-propionic acid methyl ester],90
7,N=C(N)c1ccc(C(=O)NCC(=O)N2CCN(CC(=O)O)C(=O)[C@@H]2CCC(=O)O)cc1 [3-{(S)-1-[2-(4-Carbamimidoyl-benzoylamino)-acetyl]-4-carboxymethyl-3-oxo-piperazin-2-yl}-propionic acid],52
8,N=C(N)c1ccc(C(=O)NCC(=O)N2CCN(CCC(=O)O)C(=O)[C@@H]2CC(=O)O)cc1 [3-{(S)-4-[2-(4-Carbamimidoyl-benzoylamino)-acetyl]-3-carboxymethyl-2-oxo-piperazin-1-yl}-propionic acid],30000
9,NCCc1ccc(C(=O)NCC(=O)N2CCN(CC(=O)O)C(=O)C2)cc1 [(4-{2-[4-(2-Amino-ethyl)-benzoylamino]-acetyl}-2-oxo-piperazin-1-yl)-acetic acid],150
10,N=C(N)c1ccc(CC(=O)NCC(=O)N2CCN(CC(=O)O)C(=O)[C@@H]2CC(=O)O)cc1 [((S)-1-{2-[2-(4-Carbamimidoyl-phenyl)-acetylamino]-acetyl}-4-carboxymethyl-3-oxo-piperazin-2-yl)-acetic acid],1200
11,NCCc1ccc(C(=O)NCC(=O)N2CCN(CC(=O)O)C(=O)[C@@H]2CC(=O)O)cc1 [((S)-1-{2-[4-(2-Amino-ethyl)-benzoylamino]-acetyl}-4-carboxymethyl-3-oxo-piperazin-2-yl)-acetic acid],130
12,NCCCc1ccc(C(=O)NCC(=O)N2CCN(CC(=O)O)C(=O)[C@@H]2CC(=O)O)cc1 [((S)-1-{2-[4-(3-Amino-propyl)-benzoylamino]-acetyl}-4-carboxymethyl-3-oxo-piperazin-2-yl)-acetic acid],1030
13,N=C(N)N1CCC(C(=O)NCC(=O)N2CCN(CC(=O)O)C(=O)[C@@H]2CC(=O)O)CC1 [((S)-1-{2-[(1-Carbamimidoyl-piperidine-4-carbonyl)-amino]-acetyl}-4-carboxymethyl-3-oxo-piperazin-2-yl)-acetic acid],800
14,"CN(C)C(N)=Nc1ccc(C(=O)NCC(=O)N2CCN(CC(=O)O)C(=O)[C@@H]2CC(=O)O)cc1 [((S)-4-Carboxymethyl-1-{2-[4-(N',N'-dimethyl-guanidino)-benzoylamino]-acetyl}-3-oxo-piperazin-2-yl)-acetic acid]",11000
15,N=C(N)NCC1CCC(C(=O)NCC(=O)N2CCN(CC(=O)O)C(=O)[C@@H]2CC(=O)O)CC1 (stereo partly drawn) [((S)-4-Carboxymethyl-1-{2-[(4-guanidinomethyl-cyclohexanecarbonyl)-amino]-acetyl}-3-oxo-piperazin-2-yl)-acetic acid],1100
16,COC(=O)C[C@H]1C(=O)N(CC(=O)O)CCN1C(=O)CNC(=O)c1ccc(CCN)cc1 [((S)-4-{2-[4-(2-Amino-ethyl)-benzoylamino]-acetyl}-3-methoxycarbonylmethyl-2-oxo-piperazin-1-yl)-acetic acid],78
17,NC(N)=NCCC[C@H](N)C(=O)NCC(=O)N[C@@H](CC(=O)O)C(=O)N[C@@H](Cc1ccccc1)C(=O)O [(R)-3-[2-((S)-2-Amino-5-guanidino-pentanoylamino)-acetylamino]-N-((S)-1-carboxy-2-phenyl-ethyl)-succinamic acid] (H-RGDF-OH),48000
18,N=C(N)c1ccc(C(=O)NCC(=O)N2CCN([C@@H](Cc3ccccc3)C(=O)O)C(=O)[C@@H]2CC(=O)O)cc1 [(S)-2-{(S)-4-[2-(4-Carbamimidoyl-benzoylamino)-acetyl]-3-carboxymethyl-2-oxo-piperazin-1-yl}-3-phenyl-propionic acid],4100
19,C[C@@H](C(=O)O)N1CCN(C(=O)CNC(=O)c2ccc(C(=N)N)cc2)[C@@H](CC(=O)O)C1=O [(S)-2-{(S)-4-[2-(4-Carbamimidoyl-benzoylamino)-acetyl]-3-carboxymethyl-2-oxo-piperazin-1-yl}-propionic acid],1500
20,N=C(N)c1ccc(C(=O)NCC(=O)N2CCN(CC(=O)O)C(=O)C2)cc1 [{4-[2-(4-Carbamimidoyl-benzoylamino)-acetyl]-2-oxo-piperazin-1-yl}-acetic acid],94
21,COC(=O)C[C@@H]1C(=O)N(CC(=O)O)CCN1C(=O)CNC(=O)c1ccc(C(=N)N)cc1 [{(R)-4-[2-(4-Carbamimidoyl-benzoylamino)-acetyl]-3-methoxycarbonylmethyl-2-oxo-piperazin-1-yl}-acetic acid],580
22,N=C(N)c1cccc(C(=O)NCC(=O)N2CCN(CC(=O)O)C(=O)[C@@H]2CC(=O)O)c1 [{(S)-1-[2-(3-Carbamimidoyl-benzoylamino)-acetyl]-4-carboxymethyl-3-oxo-piperazin-2-yl}-acetic acid],13000
23,N=C(N)c1ccc(C(=O)NCC(=O)N2CCN(CC(N)=O)C(=O)[C@@H]2CC(=O)O)cc1 [{(S)-1-[2-(4-Carbamimidoyl-benzoylamino)-acetyl]-4-carbamoylmethyl-3-oxo-piperazin-2-yl}-acetic acid],30000
24,COC(=O)CN1CCN(C(=O)CNC(=O)c2ccc(C(=N)N)cc2)[C@@H](CC(=O)O)C1=O [{(S)-1-[2-(4-Carbamimidoyl-benzoylamino)-acetyl]-4-methoxycarbonylmethyl-3-oxo-piperazin-2-yl}-acetic acid],2600
25,N=C(N)c1ccc(C(=O)NCC(=O)N2CCN(CC(=O)O)C(=O)[C@@H]2Cc2ccccc2)cc1 [{(S)-3-Benzyl-4-[2-(4-carbamimidoyl-benzoylamino)-acetyl]-2-oxo-piperazin-1-yl}-acetic acid],110
26,NC(N)=Nc1ccc(C(=O)NCC(=O)N2CCN(CC(=O)O)C(=O)[C@@H]2CC(=O)O)cc1 [{(S)-4-Carboxymethyl-1-[2-(4-guanidino-benzoylamino)-acetyl]-3-oxo-piperazin-2-yl}-acetic acid],350
27,N=C(N)NCc1ccc(C(=O)NCC(=O)N2CCN(CC(=O)O)C(=O)[C@@H]2CC(=O)O)cc1 [{(S)-4-Carboxymethyl-1-[2-(4-guanidinomethyl-benzoylamino)-acetyl]-3-oxo-piperazin-2-yl}-acetic acid],560
28,N=C(N)NCCCCC(=O)NCC(=O)N1CCN(CC(=O)O)C(=O)[C@@H]1CC(=O)O [{(S)-4-Carboxymethyl-1-[2-(5-guanidino-pentanoylamino)-acetyl]-3-oxo-piperazin-2-yl}-acetic acid],3600
29,N=C(N)c1ccc(C(=O)NCC(=O)N2CCN(CC(=O)O)C(=O)[C@@H]2CC(N)=O)cc1 [{(S)-4-[2-(4-Carbamimidoyl-benzoylamino)-acetyl]-3-carbamoylmethyl-2-oxo-piperazin-1-yl}-acetic acid],740
